Measurements published in ChEMBL document CHEMBL1687847, “Three residues in HIV-1 matrix contribute to protease inhibitor susceptibility and replication capacity” (2011).
Activity calls are given as the source filed them. The calls are words filed in the database; no cut-off is given here.

Columns and labels:
[1] = system: Human immunodeficiency virus 1; assay: Antiviral activity against HIV1 harboring mutant protease with matrix Y79F mutant infected in HEK293T cells assessed as inhibition of viral replication after 48 hrs by luciferase assay; format: functional, organism-based; settings: HEK-293T
Summary of the method: (§1)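 Resistance vectors were made by cotransfecting HEK293T cells with a p8.9NSX-derived gag-pol vector carrying the matrix/protease variant, a VSV-G plasmid and a firefly luciferase plasmid. At 16 h, producer cells were reseeded in graded PI concentrations, and vectors were harvested 24 h later to infect fresh HEK293T cells. Luciferase was read 48 h postinfection relative to no-drug controls. EC50 came from linear regression, expressed as fold change versus WT subtype B p8.9NSX, mean of ≥2 experiments.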

[2] = system: Human immunodeficiency virus 1; assay: Antiviral activity against 8gpNS with amino acid 116 insertion removed HIV1 infected in HEK293T cells assessed as inhibition of viral replication after 48 hrs by luciferase assay; format: functional, organism-based; settings: HEK-293T; summary of the method: as §1
[3] = system: Human immunodeficiency virus 1; assay: Ratio of EC50 for HIV1 harboring HIV1 harboring wild type 8.9NSX with gag […] and T81A mutant to EC50 for wild type HIV1; format: functional; summary of the method: as §1
[4] = system: Human immunodeficiency virus 1; assay: Antiviral activity against HIV1 harboring mutant protease with matrix K76R mutant infected in HEK293T cells assessed as inhibition of viral replication after 48 hrs by luciferase assay; format: functional, organism-based; settings: HEK-293T; summary of the method: as §1
[5] = system: Human immunodeficiency virus 1; assay: Antiviral activity against HIV1 harboring wild type 8.9NSX with mutant amino acid 116 insertion infected in HEK293T cells assessed as inhibition of viral replication after 48 hrs by luciferase assay; format: functional, organism-based; settings: HEK-293T; summary of the method: as §1
[6] = system: Human immunodeficiency virus 1; assay: Antiviral activity against HIV1 harboring wild type 8.9NSX with gag T81A mutant infected in HEK293T cells assessed as inhibition of viral replication after 48 hrs by luciferase assay; format: functional, organism-based; settings: HEK-293T; summary of the method: as §1
[7] = system: Human immunodeficiency virus 1; assay: Antiviral activity against HIV1 harboring mutant protease with matrix A81T mutant infected in HEK293T cells assessed as inhibition of viral replication after 48 hrs by luciferase assay; format: functional, organism-based; settings: HEK-293T; summary of the method: as §1

| SMILES | inhibition [1] | inhibition [2] | Ratio EC50 [3] | inhibition [4] | inhibition [5] | inhibition [6] | inhibition [7] |
| --- | --- | --- | --- | --- | --- | --- | --- |
| CC(C)CN(C[C@@H](O)[C@H](Cc1ccccc1)NC(=O)O[C@H]1CCOC1)S(=O)(=O)c1ccc(N)cc1 [AMPRENAVIR] | inactive | inactive | 3 | inactive | inactive | inactive | inactive |
| Cc1cccc(C)c1OCC(=O)N[C@@H](Cc1ccccc1)[C@@H](O)C[C@H](Cc1ccccc1)NC(=O)[C@H](C(C)C)N1CCCNC1=O [LOPINAVIR] | inactive | inactive | 3 | inactive | inactive | – | inactive |
| CC(C)(C)NC(=O)[C@@H]1C[C@@H]2CCCC[C@@H]2CN1C[C@@H](O)[C@H](Cc1ccccc1)NC(=O)[C@H](CC(N)=O)NC(=O)c1ccc2ccccc2n1 [SAQUINAVIR] | – | inactive | 3 | – | inactive | – | – |
| CC(C)(C)NC(=O)[C@@H]1CN(Cc2cccnc2)CCN1C[C@@H](O)C[C@@H](Cc1ccccc1)C(=O)N[C@H]1c2ccccc2C[C@H]1O.O [INDINAVIR] | inactive | inactive | 3 | inactive | inactive | – | inactive |
| Cc1c(O)cccc1C(=O)N[C@@H](CSc1ccccc1)[C@H](O)CN1C[C@H]2CCCC[C@H]2C[C@H]1C(=O)NC(C)(C)C [NELFINAVIR] | inactive | inactive | 3 | inactive | inactive | inactive | inactive |
| CC(C)CN(C[C@@H](O)[C@H](Cc1ccccc1)NC(=O)O[C@H]1CO[C@H]2OCC[C@H]21)S(=O)(=O)c1ccc(N)cc1 [DARUNAVIR] | – | inactive | 3 | – | inactive | – | – |
| COC(=O)N[C@H](C(=O)N[C@@H](Cc1ccccc1)[C@@H](O)CN(Cc1ccc(-c2ccccn2)cc1)NC(=O)[C@@H](NC(=O)OC)C(C)(C)C)C(C)(C)C | inactive | inactive | – | inactive | inactive | inactive | inactive |
| CCC[C@@]1(CCc2ccccc2)CC(O)=C([C@H](CC)c2cccc(NS(=O)(=O)c3ccc(C(F)(F)F)cn3)c2)C(=O)O1 [TIPRANAVIR] | – | inactive | 3 | – | inactive | – | – |
